Measured values reported in ChEMBL document CHEMBL1641426, “Microwave assisted one pot synthesis of some novel 2,5-disubstituted 1,3,4-oxadiazoles as antifungal agents” (2011).
Converted amounts (≈) assume the structure as drawn. The source made the active and inactive calls. No cut-off for these calls is given here.

Legend:
Candida albicans [1] = experiment: Antifungal activity against Candida albicans assessed as macroscopically visible colonies after 48 and 72 hrs by standard agar dilution method; format: functional
Outline: (§1)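 MIC by standard agar method. Tested against Candida albicans, Fusarium oxysporum, Aspergillus flavus, Aspergillus niger and Cryptococcus neoformans. Dimethyl sulfoxide served as solvent control, and miconazole and fluconazole served as reference standards.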

Fusarium oxysporum = experiment: Antifungal activity against Fusarium oxysporum assessed as macroscopically visible colonies after 48 and 72 hrs by standard agar dilution method; format: functional; outline: as §1
Aspergillus flavus = experiment: Antifungal activity against Aspergillus flavus assessed as macroscopically visible colonies after 48 and 72 hrs by standard agar dilution method; format: functional; outline: as §1
Cryptococcus neoformans [2] = experiment: Antifungal activity against Cryptococcus neoformans assessed as appearance of macroscopically visible colonies after 48 and 72 hrs by standard agar dilution method; format: functional; outline: as §1
Aspergillus niger [3] = experiment: Antifungal activity against Aspergillus niger assessed as macroscopically visible colonies after 48 and 72 hrs by standard agar dilution method; format: functional; outline: as §1
Cryptococcus neoformans [4] = experiment: Antifungal activity against Cryptococcus neoformans assessed as appearance of macroscopically visible colonies upto 200 ug/ml after 48 and 72 hrs by standard agar dilution method; format: functional, organism-based; outline: as §1
Aspergillus niger [5] = experiment: Antifungal activity against Aspergillus niger assessed as macroscopically visible colonies upto 200 ug/ml after 48 and 72 hrs by standard agar dilution method; format: functional, organism-based; outline: as §1
Candida albicans [6] = experiment: Antifungal activity against Candida albicans assessed as macroscopically visible colonies upto 200 ug/ml after 48 and 72 hrs by standard agar dilution method; format: functional, organism-based; outline: as §1

Row | SMILES | MIC (Candida albicans [1]) | MIC (Fusarium oxysporum) | MIC (Aspergillus flavus) | MIC (Cryptococcus neoformans [2]) | MIC (Aspergillus niger [3]) | Activity (Cryptococcus neoformans [4]) | Activity (Aspergillus niger [5]) | Activity (Candida albicans [6])
1 | CS(=O)(=O)N1CCC(n2cc(-c3nnc(-c4cccc([N+](=O)[O-])c4)o3)nn2)CC1 | 40 µg/mL (≈ 95.4 µM) | 55 µg/mL (≈ 131 µM) | 50 µg/mL (≈ 119 µM) | 90 µg/mL (≈ 215 µM) | 70 µg/mL (≈ 167 µM) | – | – | –
2 | O=C(c1ccc(Cl)cc1)N1CCC(n2cc(-c3nnc(-c4ccccc4)o3)nn2)CC1 | 150 µg/mL (≈ 345 µM) | 90 µg/mL (≈ 207 µM) | 90 µg/mL (≈ 207 µM) | – | 100 µg/mL (≈ 230 µM) | inactive | – | –
3 | Cc1cccc(-c2nnc(-c3cn(C4CCN(C(=O)c5ccccc5)CC4)nn3)o2)c1 | – | 100 µg/mL (≈ 241 µM) | 150 µg/mL (≈ 362 µM) | – | – | inactive | inactive | inactive
4 | c1ccc(-c2nnc(-c3cn(C4CCNCC4)nn3)o2)cc1 | 80 µg/mL (≈ 270 µM) | 85 µg/mL (≈ 287 µM) | 90 µg/mL (≈ 304 µM) | 150 µg/mL (≈ 506 µM) | 125 µg/mL (≈ 422 µM) | – | – | –
5 | CCN1CCC(n2cc(-c3nnc(-c4cccc(OC)c4)o3)nn2)CC1 | 50 µg/mL (≈ 141 µM) | 60 µg/mL (≈ 169 µM) | 50 µg/mL (≈ 141 µM) | 100 µg/mL (≈ 282 µM) | 75 µg/mL (≈ 212 µM) | – | – | –
6 | CS(=O)(=O)N1CCC(n2cc(-c3nnc(-c4cccc(O)c4)o3)nn2)CC1 | 30 µg/mL (≈ 76.8 µM) | 25 µg/mL (≈ 64 µM) | 15 µg/mL (≈ 38.4 µM) | 100 µg/mL (≈ 256 µM) | 15 µg/mL (≈ 38.4 µM) | – | – | –
7 | CC(=O)N1CCC(n2cc(-c3nnc(-c4cccc(C)c4)o3)nn2)CC1 | 45 µg/mL (≈ 128 µM) | 40 µg/mL (≈ 114 µM) | 35 µg/mL (≈ 99.3 µM) | – | 40 µg/mL (≈ 114 µM) | inactive | – | –
8 | CC(=O)N1CCC(n2cc(-c3nnc(-c4cccc(Cl)c4)o3)nn2)CC1 | 35 µg/mL (≈ 93.9 µM) | 30 µg/mL (≈ 80.5 µM) | 20 µg/mL (≈ 53.6 µM) | – | 25 µg/mL (≈ 67.1 µM) | inactive | – | –
9 | Clc1ccc(COC(Cn2ccnc2)c2ccc(Cl)cc2Cl)c(Cl)c1 (stereo not given) [MICONAZOLE] | 25 µg/mL (≈ 60.1 µM) | 25 µg/mL (≈ 60.1 µM) | 12.5 µg/mL (≈ 30 µM) | 25 µg/mL (≈ 60.1 µM) | 12.5 µg/mL (≈ 30 µM) | – | – | –
10 | COc1cccc(-c2nnc(-c3cn(C4CCN(C)CC4)nn3)o2)c1 | 60 µg/mL (≈ 176 µM) | 65 µg/mL (≈ 191 µM) | 50 µg/mL (≈ 147 µM) | 80 µg/mL (≈ 235 µM) | 70 µg/mL (≈ 206 µM) | – | – | –
11 | CN1CCC(n2cc(-c3nnc(-c4cccc(O)c4)o3)nn2)CC1 | 40 µg/mL (≈ 123 µM) | 35 µg/mL (≈ 107 µM) | 25 µg/mL (≈ 76.6 µM) | – | 35 µg/mL (≈ 107 µM) | inactive | – | –
12 | CCN1CCC(n2cc(-c3nnc(-c4cccc(O)c4)o3)nn2)CC1 | 35 µg/mL (≈ 103 µM) | 35 µg/mL (≈ 103 µM) | 20 µg/mL (≈ 58.8 µM) | 60 µg/mL (≈ 176 µM) | 20 µg/mL (≈ 58.8 µM) | – | – | –
13 | CN1CCC(n2cc(-c3nnc(-c4cccc(Cl)c4)o3)nn2)CC1 | 55 µg/mL (≈ 160 µM) | 50 µg/mL (≈ 145 µM) | 40 µg/mL (≈ 116 µM) | 150 µg/mL (≈ 435 µM) | 45 µg/mL (≈ 131 µM) | – | – | –
14 | CC(C)(C)OC(=O)N1CCC(n2cc(-c3nnc(-c4ccccc4)o3)nn2)CC1 | 100 µg/mL (≈ 252 µM) | 125 µg/mL (≈ 315 µM) | 100 µg/mL (≈ 252 µM) | – | 150 µg/mL (≈ 378 µM) | inactive | – | –
15 | CS(=O)(=O)N1CCC(n2cc(-c3nnc(-c4cccc(Cl)c4)o3)nn2)CC1 | 25 µg/mL (≈ 61.1 µM) | 25 µg/mL (≈ 61.1 µM) | 15 µg/mL (≈ 36.7 µM) | 50 µg/mL (≈ 122 µM) | 20 µg/mL (≈ 48.9 µM) | – | – | –
16 | O=C(c1ccccc1)N1CCC(n2cc(-c3nnc(-c4ccccc4)o3)nn2)CC1 | – | 100 µg/mL (≈ 250 µM) | 150 µg/mL (≈ 375 µM) | – | 175 µg/mL (≈ 437 µM) | inactive | – | inactive
17 | CS(=O)(=O)N1CCC(n2cc(-c3nnc(-c4ccccc4)o3)nn2)CC1 | 35 µg/mL (≈ 93.5 µM) | 40 µg/mL (≈ 107 µM) | 45 µg/mL (≈ 120 µM) | 55 µg/mL (≈ 147 µM) | 40 µg/mL (≈ 107 µM) | – | – | –
18 | OC(Cn1cncn1)(Cn1cncn1)c1ccc(F)cc1F [FLUCONAZOLE] | 5 µg/mL (≈ 16.3 µM) | 5 µg/mL (≈ 16.3 µM) | 5 µg/mL (≈ 16.3 µM) | 5 µg/mL (≈ 16.3 µM) | 10 µg/mL (≈ 32.7 µM) | – | – | –
19 | CN1CCC(n2cc(-c3nnc(-c4ccccc4)o3)nn2)CC1 | 70 µg/mL (≈ 226 µM) | 70 µg/mL (≈ 226 µM) | 60 µg/mL (≈ 193 µM) | 90 µg/mL (≈ 290 µM) | 80 µg/mL (≈ 258 µM) | – | – | –
20 | CCN1CCC(n2cc(-c3nnc(-c4ccccc4)o3)nn2)CC1 | 55 µg/mL (≈ 170 µM) | 50 µg/mL (≈ 154 µM) | 60 µg/mL (≈ 185 µM) | 80 µg/mL (≈ 247 µM) | 80 µg/mL (≈ 247 µM) | – | – | –
21 | CCN1CCC(n2cc(-c3nnc(-c4cccc(Cl)c4)o3)nn2)CC1 | 40 µg/mL (≈ 111 µM) | 35 µg/mL (≈ 97.5 µM) | 25 µg/mL (≈ 69.7 µM) | 50 µg/mL (≈ 139 µM) | 50 µg/mL (≈ 139 µM) | – | – | –
